Published values pooled from the literature.
Compare with care: the assays were run in different laboratories.
Target: Acetylcholinesterase (ache, Electrophorus electricus, UniProt O42275)
Effect on: enzyme activity
Action: inhibitor
Technique: Ellman

CC(C)(C)OC(=O)NC1CCCN(C(=O)/C=C/c2cccc(F)c2)C1 (stereo not shown) — IC50: 37.7 µM
O=C(O)C(/C=C/c1c(Cl)cccc1Cl)=N\Nc1nc(-c2ccc(F)cc2)cs1 — IC50: 0.299 µM
CCN(CC)C(=O)Oc1ccc(/C=C/C(=O)NC2CCN(Cc3ccccc3)CC2)cc1 — IC50: 4.5 µM
CC(C)(C)OC(=O)NC1CCCN(C(=O)/C=C/c2cccc([N+](=O)[O-])c2)C1 (stereo not shown) — IC50: 35.1 µM
O=[N+]([O-])c1ccc(-c2nnc(-c3ccc(OCc4cn(Cc5ccc(Cl)cc5)nn4)cc3)o2)cc1 — IC50: > 100 µM
CCOc1ccc(/C=C/C(=O)N2CCCC(NC(=O)OC(C)(C)C)C2)cc1OC (stereo not shown) — IC50: 35.2 µM
Brc1ccc(Cn2cc(COc3ccc(-c4nnc(-c5ccccc5)o4)cc3)nn2)cc1 — IC50: > 100 µM
CCN(C)C(=O)Oc1ccc(/C=C/C(=O)NC2CCN(Cc3ccccc3)CC2)cc1 — IC50: 1.8 µM
COc1cccc(/C=C/C(=O)N2CCCC(NC(=O)OC(C)(C)C)C2)c1 (stereo not shown) — IC50: > 50 µM
CCN(C)C(=O)Oc1ccc(CCC(=O)N2CCC(CCCc3ccccc3)CC2)cc1OC — IC50: 15.2 µM
Fc1ccc(-c2nnc(-c3ccc(OCc4cn(Cc5ccccc5)nn4)cc3)o2)cc1 — IC50: > 100 µM
CC(C)(C)OC(=O)NC1CCCN(C(=O)/C=C/c2cccc(Cl)c2)C1 (stereo not shown) — IC50: > 50 µM
CCN(C)C(=O)Oc1ccc(CCC(=O)N2CCN(Cc3ccccc3)CC2)cc1OC — IC50: 12.2 µM
Fc1ccc(-c2nnc(-c3ccc(OCc4cn(Cc5ccc(Br)cc5)nn4)cc3)o2)cc1 — IC50: > 100 µM
CC(C)(C)OC(=O)NC1CCCN(C(=O)/C=C/c2ccccc2Br)C1 (stereo not shown) — IC50: 46.3 µM
Fc1ccc(Cn2cc(COc3ccc(-c4nnc(-c5ccc(F)cc5)o4)cc3)nn2)cc1 — IC50: > 100 µM
CCN(C)C(=O)Oc1ccc(CCC(=O)N2CCC(Cc3ccccc3)CC2)cc1OC — IC50: 9.1 µM
Cc1ccc(Cn2cc(COc3ccc(-c4nnc(-c5ccc(F)cc5)o4)cc3)nn2)cc1 — IC50: > 100 µM
CC(C)(C)OC(=O)NC1CCCN(C(=O)/C=C/c2ccc(Br)cc2)C1 (stereo not shown) — IC50: > 50 µM
CCN(C)C(=O)Oc1ccc(CCC(=O)N2CCN(Cc3ccccc3)CC2)cc1 — IC50: 7.8 µM
O=C(O)C(/C=C/c1c(Cl)cccc1Cl)=N\Nc1nc(-c2ccc(Cl)cc2)cs1 — IC50: 0.092 µM
CCN(CC)C(=O)Oc1ccc(CCC(=O)N2CCC(Cc3ccccc3)CC2)cc1OC — IC50: 9.3 µM
Clc1ccc(Cn2cc(COc3ccc(-c4nnc(-c5ccccc5)o4)cc3)nn2)cc1 — IC50: > 100 µM
CN(C)C(=O)Oc1ccc(/C=C/C(=O)NC2CCN(Cc3ccccc3)CC2)cc1 — IC50: 5.9 µM
CC(C)(C)OC(=O)NC1CCCN(C(=O)C=Cc2ccccc2)C1 (stereo not shown) — IC50: 39.4 µM
